How the values were obtained:
[1] = system: Lewis lung carcinoma cell line; test: In vivo for antitumor activity against Lewis lung carcinoma; type: functional, Mus musculus
Summary of the method: (§1)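 Mice inoculated intravenously with 10^6 Lewis lung carcinoma cells, then drug intraperitoneally in 0.1 mL 30% v/v ethanol-water on days 5, 9 and 13. D50 (mg/kg per day for 50% ILS) taken from dose-response graph. ILS at optimal dose versus untreated tumor-bearing controls. Survivors counted at 40 days.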

P388 [2] = test: In vivo for antitumor activity against P388 leukemia.; type: functional, Mus musculus
Summary of the method: (§2)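 Mice given 10^6 P388 leukemia cells intraperitoneally, then drug intraperitoneally in 0.1 mL 30% v/v ethanol-water on days 1, 5 and 9. D50 (mg/kg per day giving 50% ILS) read from dose-response graph. ILS at optimal dose versus untreated controls. Long-term survival counted at 30 days.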

HCT-8 = test: In vitro for cytotoxicity against human colon tumor cells (HCT-8) in culture; type: functional, cell-based
L1210 = test: In vitro for cytotoxicity against murine leukemia cells (L1210); type: functional, cell-based; settings: Mus musculus
[3] = system: Lewis lung carcinoma cell line; test: Evaluated in vivo for antitumor activity against Lewis lung carcinoma; type: functional, Mus musculus; summary of the method: as §1
P388 [4] = test: In vivo for antitumor activity against P388 leukemia; type: functional, Mus musculus; summary of the method: as §2
poly[d(A-T)] = test: Binding constant relative to amsacrine (Δlog K) for DNA binding by ethidium bromide displacement; settings: Bos taurus
[5] = system: Lewis lung carcinoma cell line; test: Evaluated in vivo for antitumor activity against Lewis lung carcinoma; g denotes ILS of 50% could not be reached at any dose level; type: functional, organism-based; settings: Mus musculus; summary of the method: as §1

| SMILES | OD [1] [mg/kg] | OD (P388 [2]) [mg/kg] | ILSmax [1] [%] | IC50 (HCT-8) [nM] | IC50 (L1210) [nM] | D50 [3] [mg/kg] | D50 (P388 [4]) [mg/kg] | ILSmax (P388 [4]) [%] | Δlog K (poly[d(A-T)]) | D50 [5] |
| --- | --- | --- | --- | --- | --- | --- | --- | --- | --- | --- |
| CNc1cc(NS(C)(=O)=O)ccc1Nc1c2ccccc2nc2ccccc12 | 30 | 13.3 |  |  |  |  |  |  |  |  |
| CNc1cc(NS(C)(=O)=O)ccc1Nc1c2ccc(F)cc2nc2c(C)cccc12 | 45 | 45 | 143 | 150 | 150 | 25 | 6 | 152 |  |  |
| COc1cc(NS(C)(=O)=O)ccc1Nc1c2ccccc2nc2ccc(Cl)cc12 |  |  |  |  |  |  |  |  | -0.08 |  |
| CNc1cc(NS(C)(=O)=O)ccc1Nc1c2ccc(Br)cc2nc2c(C)cccc12 | 13.3 | 13.3 | 34 | 49 | 21 |  | 7 | 122 | 7.27 | ILS of 50% could not be reached |
| CNc1cc(NS(C)(=O)=O)ccc1Nc1c2cccc(OC)c2nc2c(OC)cccc12 | 65 | 150 | 116 | 160 | 130 | 30 | 25 | 14 |  |  |
| CNC(=O)c1cccc2c(Nc3ccc(NS(C)(=O)=O)cc3NC)c3ccccc3nc12 | 45 | 65 | 91 | 1800 | 56 | 6.8 | 30 | 82 |  |  |
| CNc1cc(NS(C)(=O)=O)ccc1Nc1c2ccc(C)cc2nc2c(OC)cccc12 | 20 | 13.3 | 194 | 70 | 65 | 10 | 5.5 | 122 |  |  |
| COc1cc(NS(C)(=O)=O)ccc1Nc1c2ccccc2nc2cc(C)ccc12 |  |  |  |  |  |  |  |  | 0.38 |  |
| CNC(=O)c1ccc2c(Nc3ccc(NS(C)(=O)=O)cc3NC)c3ccccc3nc2c1 |  | 65 |  | > 104 | > 1600 |  | 30 | 62 |  |  |
| CNc1cc(NS(C)(=O)=O)ccc1Nc1c2ccccc2nc2cc(Cl)ccc12 | 20 | 30 | 98 | 170 | 24 | 15 | 10 | 149 |  |  |
| CNc1cc(NS(C)(=O)=O)ccc1Nc1c2ccccc2nc2c(OC)cccc12 | 45 | 45 | 153 | 140 | 130 | 19 | 5 | 170 |  |  |
| CNc1cc(NS(C)(=O)=O)ccc1Nc1c2ccc(Br)cc2nc2c(OC)cccc12 | 65 | 65 | 111 | 150 | 41 | 40 | 9 | 174 |  |  |
| CNc1cc(NS(C)(=O)=O)ccc1Nc1c2ccccc2nc2c(Cl)cccc12 | 100 | 100 | 59 | 740 | 690 | 80 | 65 | 64 |  |  |
| CNc1cc(NS(C)(=O)=O)ccc1Nc1c2ccccc2nc2cc(F)ccc12 | 45 | 45 | 79 | 460 | 94 | 20 | 15 | 157 |  |  |
| CNC(=O)c1cccc2c(Nc3ccc(NS(C)(=O)=O)cc3NC)c3cccc(OC)c3nc12 | 65 | 65 | 34 | > 1000 | 320 |  | 30 | 148 | 6.92 | ILS of 50% could not be reached |
| CNc1cc(NS(C)(=O)=O)ccc1Nc1c2ccc(Cl)cc2nc2c(C)cccc12 | 30 | 13.3 | 126 | 73 | 15 | 8 | 5 | 128 |  |  |
| COc1cc(NS(C)(=O)=O)ccc1Nc1c2ccccc2nc2cc(I)ccc12 |  |  |  |  |  |  |  |  | 0.78 |  |
| CNC(=O)c1cccc2c(Nc3ccc(NS(C)(=O)=O)cc3NC)c3cccc(C)c3nc12 | 30 | 13.3 | 62 | 353 | 82 | 25 | 6 | 94 |  |  |
| COc1cc(NS(C)(=O)=O)ccc1Nc1c2ccccc2nc2cc(F)ccc12 |  |  |  |  |  |  |  |  | -0.03 |  |
| COc1cc(NS(C)(=O)=O)ccc1Nc1c2ccccc2nc2ccc(C)cc12 |  |  |  |  |  |  |  |  | -0.22 |  |

| SMILES | OD [1] [mg/kg] | OD (P388 [2]) [mg/kg] | ILSmax [1] [%] | IC50 (HCT-8) [nM] | IC50 (L1210) [nM] | D50 [3] [mg/kg] | D50 (P388 [4]) [mg/kg] | ILSmax (P388 [4]) [%] | Δlog K (poly[d(A-T)]) | D50 [5] |
| --- | --- | --- | --- | --- | --- | --- | --- | --- | --- | --- |
| COc1cc(NS(C)(=O)=O)ccc1Nc1c2ccccc2nc2c(OC)cccc12 |  |  |  |  |  |  |  |  | 0.37 |  |
| CNc1cc(NS(C)(=O)=O)ccc1Nc1c2ccccc2nc2ccc(C)cc12 | 100 | 100 | 200 | 1700 | 550 |  | 55 | 8 | 5.89 | ILS of 50% could not be reached |
| CNc1cc(NS(C)(=O)=O)ccc1Nc1c2ccc(F)cc2nc2c(OC)cccc12 | 65 | 65 | 85 | 370 | 200 | 45 | 20 | 100 |  |  |
| COc1cc(NS(C)(=O)=O)ccc1Nc1c2ccccc2nc2cc(Cl)ccc12 |  |  |  |  |  |  |  |  | 0.49 |  |
| CNC(=O)c1cccc2c(Nc3ccc(NS(C)(=O)=O)cc3OC)c3cccc(C)c3nc12 [ASULACRINE] | 30 | 20 |  |  |  |  |  |  |  |  |
| CNc1cc(NS(C)(=O)=O)ccc1Nc1c2ccc(OC)cc2nc2c(C)cccc12 | 4 | 1.8 | 50 | 29 | 16 | 4 | 0.3 | 166 |  |  |
| CNc1cc(NS(C)(=O)=O)ccc1Nc1c2ccccc2nc2cc(OC)ccc12 | 20 | 8.9 | 75 | 180 | 35 | 15 | 4.5 | 132 |  |  |
| COc1ccc2c(Nc3ccc(NS(C)(=O)=O)cc3OC)c3ccccc3nc2c1 |  |  |  |  |  |  |  |  | 0.26 |  |
| CNc1cc(NS(C)(=O)=O)ccc1Nc1c2ccccc2nc2c(C)c(C)ccc12 | 20 | 13.3 | 155 | 76 | 43 | 10 | 7 | 148 |  |  |
| COc1ccc2[nH]c3ccccc3c(=Nc3ccc(NS(C)(=O)=O)cc3OC)c2c1 |  |  |  |  |  |  |  |  | -0.08 |  |
| CNc1cc(NS(C)(=O)=O)ccc1Nc1c2cccc(C)c2nc2c(C)cccc12 | 65 | 45 | 125 | 190 | 91 | 25 | 6 | 202 |  |  |
| CNc1cc(NS(C)(=O)=O)ccc1Nc1c2ccccc2nc2c(F)cccc12 | 65 | 45 | 55 | 690 | 400 | 60 | 20 | 152 |  |  |
| COc1cc(NS(C)(=O)=O)ccc1Nc1c2ccccc2nc2c(C)cccc12 |  |  |  |  |  |  |  |  | 0.46 |  |
| CNc1cc(NS(C)(=O)=O)ccc1Nc1c2ccc(Cl)cc2nc2c(OC)cccc12 | 45 | 65 | 159 | 143 | 120 | 13 | 20 | 236 |  |  |
| COc1cc(NS(C)(=O)=O)ccc1Nc1c2ccccc2nc2c(Cl)cccc12 |  |  |  |  |  |  |  |  | 0.19 |  |
| CNc1cc(NS(C)(=O)=O)ccc1Nc1c2ccc(C)cc2nc2c(C)cccc12 | 5.9 | 5.9 | 93 | 24 | 19 | 4.2 | 2 | 92 |  |  |
| CNc1cc(NS(C)(=O)=O)ccc1Nc1c2ccccc2nc2c(C)cccc12 | 20 | 13.3 | 139 | 79 | 53 | 8.9 | 3 | 157 |  |  |
| CNC(=O)c1cccc2c(Nc3ccc(NS(C)(=O)=O)cc3OC)c3ccccc3nc12 |  |  |  |  |  |  |  |  | -0.03 |  |
| COc1cc(NS(C)(=O)=O)ccc1Nc1c2ccccc2nc2ccccc12 [AMSACRINE] |  |  |  |  |  |  |  |  |  | ILS of 50% could not be reached |
| COc1cc(NS(C)(=O)=O)ccc1Nc1c2ccccc2nc2cc(Br)ccc12 |  |  |  |  |  |  |  |  | 0.72 |  |
